From paper PMC10139733 (Journal of drug delivery science and technology, 2023) come the findings set out here.

Where a name gives a salt, the structure may show the parent alone.

For orientation: solubility means the concentration that dissolves in the medium under given conditions.

Series [1] relates to Caco-2 cells monolayer. Nature of the series: In vitro transport across the Caco-2 cells monolayer. The series is classed as in vitro ADME. As to conditions: 80 μg/mL equivalent drug, up to 240 min. An outline of the steps:
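Caco-2 cells in RPMI with 10% FBS and 1% penicillin/streptomycin (37 °C, 5% CO2) seeded at 10 × 10⁴ cells/insert on Geltrex-coated 0.3 μm polycarbonate inserts, fed every 2 days for 21 days. Only monolayers with TEER > 300 Ω·cm² were used. Test compound was dispersed in medium and applied apically. Basolateral samples at 30–240 min were replaced with warm medium. Three inserts per time point; HPLC.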
On the technique in general: Passage across Caco-2 layers is used to estimate intestinal permeability.

Series [2] can be described thus: Screening solubility of sorafenib in oils, surfactants and cosolvents. In kind it is physicochemical. As to conditions: 37 °C, thermodynamic from solid.

For `CNC(=O)c1cc(Oc2ccc(NC(=O)Nc3ccc(Cl)c(C(F)(F)F)c3)cc2)ccn1` [sorafenib, Sorafenib tosylate], in series [1], the “Penetration of sorafenib across the monolayer, apical to basolateral” value is on record as “absolutely no penetration”. Also, the solubility at 24 h was 5160 ± 800 µg/mL in series [2] (capmul MCM (oil), oil or lipid); 42.8 ± 7.6 µg/mL in series [2] (captex 355 (oil), oil or lipid); 279 ± 6.5 µg/mL in series [2] (carpyol 90 (oil), oil or lipid); 53 ± 13.7 µg/mL in series [2] (corn oil, oil or lipid); 5800 ± 800 µg/mL in series [2] (ethanol (cosolvent), organic solvent or mixture); 37.9 ± 7.2 µg/mL in series [2] (isopropyl myristate (oil), oil or lipid). Further, the solubility at 24 h in series [2] (labrafil M 1944 CS (oil), oil or lipid) came out at 350 ± 50 µg/mL; in series [2] (labrafil M 2125 CS (oil), oil or lipid), 279 ± 44.9 µg/mL; in series [2] (lauroglycol (oil), oil or lipid), 298 ± 184 µg/mL; in series [2] (mineral oil, oil or lipid), 47.6 ± 25.2 µg/mL; in series [2] (olive oil, oil or lipid), 35 ± 0.6 µg/mL; in series [2] (peceol (oil), oil or lipid) it was 900 ± 500 µg/mL. The solubility at 24 h in series [2] (soybean oil, oil or lipid) amounted to 64 ± 49.3 µg/mL; in series [2] (triacetin (oil), oil or lipid) it was 113 ± 62.5 µg/mL.
